The source made the active and inactive calls.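 The calls were made as follows: active = inhibition of 50% or more against any one of four protein arginine deiminase enzymes; inactive = the rest.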
Key:
Test in all cases: inhibitors of PAD1, PAD2, PAD3 and PAD4, late-stage follow-up, selectivity assay for PAD4 inhibitor project, biochemical, colorimetric, BAEE substrate, recombinant enzymes (AID 588560)
[1] = biological target: Protein-arginine deiminase type-1 (Homo sapiens) (UniProt Q9ULC6); settings: recombinant PAD1-4, BAEE citrulline colorimetric, 15 min; PAD1; at 10 µM; hits give high values
Procedure, shortened: (§1)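 assay system = recombinant PAD1, PAD2, PAD3 or PAD4 enzyme, one isozyme per assay | medium = Tris pH 7.6 buffer with CaCl2 and DTT | schedule = 15 min enzyme–compound preincubation plus 15 min substrate reaction, both 37 °C | detection = colorimetric citrulline detection with diacetyl monoxime/thiosemicarbazide, absorbance 540 nm | control set = DMSO-treated enzyme as uninhibited reference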

[2] = biological target: Protein-arginine deiminase type-2 (Homo sapiens) (UniProt Q9Y2J8); settings: recombinant PAD1-4, BAEE citrulline colorimetric, 15 min; PAD2; at 10 µM; hits give high values
Procedure, shortened: as §1

[3] = biological target: Protein-arginine deiminase type-3 (Homo sapiens) (UniProt Q9ULW8); settings: recombinant PAD1-4, BAEE citrulline colorimetric, 15 min; PAD3; at 10 µM; hits give high values
Procedure, shortened: as §1

[4] = biological target: Protein-arginine deiminase type-4 (Homo sapiens) (UniProt Q9UM07); settings: recombinant PAD1-4, BAEE citrulline colorimetric, 15 min; PAD4; at 10 µM; hits give high values
Procedure, shortened: as §1

Chain of Protein-arginine deiminase type-4 (Homo sapiens) (Q9UM07 whole entry, looked up): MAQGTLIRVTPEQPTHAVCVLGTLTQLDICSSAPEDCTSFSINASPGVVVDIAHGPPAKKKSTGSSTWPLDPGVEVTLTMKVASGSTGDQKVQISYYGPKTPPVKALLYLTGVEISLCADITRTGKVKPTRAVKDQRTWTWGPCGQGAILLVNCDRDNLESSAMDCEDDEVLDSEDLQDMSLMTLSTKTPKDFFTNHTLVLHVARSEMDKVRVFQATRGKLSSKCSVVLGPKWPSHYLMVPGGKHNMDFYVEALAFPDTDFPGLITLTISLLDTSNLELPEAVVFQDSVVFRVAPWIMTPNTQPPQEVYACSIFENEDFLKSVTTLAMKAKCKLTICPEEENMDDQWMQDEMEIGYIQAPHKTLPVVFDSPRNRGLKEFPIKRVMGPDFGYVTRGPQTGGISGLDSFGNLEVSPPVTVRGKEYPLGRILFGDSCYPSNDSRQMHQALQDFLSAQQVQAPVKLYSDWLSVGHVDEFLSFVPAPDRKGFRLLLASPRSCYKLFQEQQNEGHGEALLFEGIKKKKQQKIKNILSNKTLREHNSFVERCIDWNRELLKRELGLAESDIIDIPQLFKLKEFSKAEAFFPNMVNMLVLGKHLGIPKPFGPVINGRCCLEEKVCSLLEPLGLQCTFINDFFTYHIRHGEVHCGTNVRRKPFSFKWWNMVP
Chain of Protein-arginine deiminase type-1 (Homo sapiens) (Q9ULC6 whole entry, looked up): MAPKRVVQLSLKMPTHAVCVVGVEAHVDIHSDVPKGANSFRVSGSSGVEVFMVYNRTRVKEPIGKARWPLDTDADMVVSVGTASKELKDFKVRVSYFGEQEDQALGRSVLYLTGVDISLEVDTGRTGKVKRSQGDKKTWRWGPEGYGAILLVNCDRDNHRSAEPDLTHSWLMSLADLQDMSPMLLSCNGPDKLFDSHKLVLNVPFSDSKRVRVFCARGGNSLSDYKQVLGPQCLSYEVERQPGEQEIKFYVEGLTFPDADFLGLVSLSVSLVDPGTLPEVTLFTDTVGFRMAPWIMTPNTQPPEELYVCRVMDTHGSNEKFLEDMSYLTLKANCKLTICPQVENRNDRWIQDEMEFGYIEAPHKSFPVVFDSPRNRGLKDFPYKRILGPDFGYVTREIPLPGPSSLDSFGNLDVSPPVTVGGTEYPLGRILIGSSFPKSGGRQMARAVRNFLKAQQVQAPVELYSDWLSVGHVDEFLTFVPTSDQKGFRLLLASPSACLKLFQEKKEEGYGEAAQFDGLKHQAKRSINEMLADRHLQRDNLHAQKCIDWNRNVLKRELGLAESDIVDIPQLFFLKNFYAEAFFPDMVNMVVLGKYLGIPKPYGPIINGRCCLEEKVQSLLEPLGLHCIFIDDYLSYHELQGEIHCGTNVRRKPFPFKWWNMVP
Chain of Protein-arginine deiminase type-2 (Homo sapiens) (Q9Y2J8 whole entry, looked up): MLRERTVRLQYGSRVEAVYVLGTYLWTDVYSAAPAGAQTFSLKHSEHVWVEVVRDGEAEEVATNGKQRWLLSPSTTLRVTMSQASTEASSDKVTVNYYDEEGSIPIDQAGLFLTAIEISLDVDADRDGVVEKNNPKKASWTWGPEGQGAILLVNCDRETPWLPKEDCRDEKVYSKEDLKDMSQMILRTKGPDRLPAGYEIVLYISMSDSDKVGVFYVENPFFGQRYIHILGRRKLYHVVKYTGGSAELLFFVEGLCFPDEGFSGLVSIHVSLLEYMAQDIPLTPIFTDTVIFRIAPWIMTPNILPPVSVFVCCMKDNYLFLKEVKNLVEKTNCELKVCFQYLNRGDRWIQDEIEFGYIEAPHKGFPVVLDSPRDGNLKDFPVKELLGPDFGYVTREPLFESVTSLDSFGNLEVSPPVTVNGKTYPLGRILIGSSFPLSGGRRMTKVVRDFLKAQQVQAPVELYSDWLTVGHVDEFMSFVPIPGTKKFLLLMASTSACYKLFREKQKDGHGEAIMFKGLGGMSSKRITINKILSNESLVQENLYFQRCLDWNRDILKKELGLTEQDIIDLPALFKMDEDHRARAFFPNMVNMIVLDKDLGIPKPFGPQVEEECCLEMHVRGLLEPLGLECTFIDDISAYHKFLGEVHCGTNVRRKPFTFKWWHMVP
Chain of Protein-arginine deiminase type-3 (Homo sapiens) (Q9ULW8 whole entry, looked up): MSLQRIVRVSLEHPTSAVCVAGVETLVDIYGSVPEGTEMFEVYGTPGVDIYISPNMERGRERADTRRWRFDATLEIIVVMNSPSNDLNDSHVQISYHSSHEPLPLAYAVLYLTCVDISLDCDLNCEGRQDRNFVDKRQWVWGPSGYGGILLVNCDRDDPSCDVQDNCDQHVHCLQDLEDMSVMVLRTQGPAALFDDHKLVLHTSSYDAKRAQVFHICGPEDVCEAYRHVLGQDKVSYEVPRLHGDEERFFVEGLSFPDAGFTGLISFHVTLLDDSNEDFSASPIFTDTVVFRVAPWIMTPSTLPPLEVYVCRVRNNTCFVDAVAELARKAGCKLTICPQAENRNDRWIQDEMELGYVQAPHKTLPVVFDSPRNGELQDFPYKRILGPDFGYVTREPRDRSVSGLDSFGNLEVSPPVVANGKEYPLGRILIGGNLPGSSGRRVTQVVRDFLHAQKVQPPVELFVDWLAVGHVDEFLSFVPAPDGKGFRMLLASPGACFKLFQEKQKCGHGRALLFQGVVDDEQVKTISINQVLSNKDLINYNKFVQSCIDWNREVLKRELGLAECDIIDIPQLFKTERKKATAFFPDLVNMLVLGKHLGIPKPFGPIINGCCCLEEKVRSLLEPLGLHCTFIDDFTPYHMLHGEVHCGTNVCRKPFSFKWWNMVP

inhibition [1] | inhibition [2] | inhibition [3] | inhibition [4] | SMILES
-23% (inactive) | -18% (inactive) | -7% (inactive) | – | O=C(O)c1cccc(-c2ccc3ccc(Br)c(OCc4ccccc4)c3n2)n1
-20% (inactive) | -19% (inactive) | -30% (inactive) | – | COC(=O)c1nc(C(=O)OC)c(NC(C)=O)c(-c2ccccc2Br)c1C
50% | 62% | 100% | 91% | COC1=C(Br)C(=O)c2nc(-c3ccccn3)ccc2C1=O
39% (inactive) | 41% (inactive) | 96% | 83% | O=C1C(O)=C(O)C(=O)c2ncccc21
5% (inactive) | -29% (inactive) | -20% (inactive) | – | COC(=O)c1nc(C(C)=O)c2[nH]c3ccccc3c2c1C
22% (inactive) | 28% (inactive) | 44% (inactive) | 43% (inactive) | NC1=C(N)C(=O)c2ccccc2C1=O
-5% (inactive) | -22% (inactive) | -28% (inactive) | – | COC(=O)c1cccc(-c2ccc3ccc(Br)c(O)c3n2)n1
0% (inactive) | -26% (inactive) | -43% (inactive) | – | COC(=O)c1cccc(-c2ccc3c(n2)C(=O)C(Br)=CC3=O)n1
71% | 85% | 97% | 98% | NC1=CC(=O)c2ccc(-c3cccc(C(=O)O)n3)nc2C1=O
60% | 63% | 98% | 97% | COC1=C(I)C(=O)c2nc(C#N)ccc2C1=O
-12% (inactive) | 17% (inactive) | 19% (inactive) | – | COc1ccc2ncccc2c1[N+](=O)[O-]
75% | 88% | 7% (inactive) | – | COC1=C(Br)C(=O)c2ncccc2C1=O
-41% (inactive) | -13% (inactive) | 24% (inactive) | – | COC(=O)c1nnc(C(=O)OC)c(-c2ccc3ccccc3n2)n1
73% | 101% | 90% | – | NC1=CC(=O)c2ccc(-c3ccccn3)nc2C1=O
75% | 92% | 84% | – | COC(=O)c1cccc(-c2ccc3c(n2)C(=O)C(N)=CC3=O)n1
-20% (inactive) | -18% (inactive) | 16% (inactive) | – | COC(=O)c1cc(-c2ccccc2)c(C(=O)OC)c(-c2ccc3ccccc3n2)n1
-6% (inactive) | -22% (inactive) | -30% (inactive) | – | COC(=O)c1nc(C(=O)OC)c(N)c(-c2ccccc2Br)c1C
-24% (inactive) | 2% (inactive) | 16% (inactive) | – | COc1ccc2nc(C#N)ccc2c1[N+](=O)[O-]
-15% (inactive) | -31% (inactive) | -7% (inactive) | – | CCOC(=O)c1nc(C(=O)OCC)c(C(=O)OCC)c(-c2ccc(OC)c(OC)c2OCc2ccccc2)c1C
57% | 78% | 100% | 87% | COC1=C(N)C(=O)c2ncccc2C1=O
-17% (inactive) | 14% (inactive) | 76% | 56% | O=C1C=C(Br)C(=O)c2ncccc21
-57% (inactive) | 12% (inactive) | 10% (inactive) | 10% (inactive) | O=C1C(Br)=CC(=O)c2ncccc21
-37% (inactive) | 35% (inactive) | 8% (inactive) | – | COc1ccc2nc(C#N)ccc2c1
70% | 89% | 100% | 99% | NC1=CC(=O)c2cccnc2C1=O
-13% (inactive) | -19% (inactive) | 8% (inactive) | 13% (inactive) | NC1=CC(=O)c2ccc(-c3cc(C(=O)O)ccc3N)nc2C1=O
-38% (inactive) | 7% (inactive) | 18% (inactive) | – | COC(=O)c1nnc(C(=O)OC)c(-c2ccc3c([N+](=O)[O-])c(OC)ccc3n2)n1
-21% (inactive) | -14% (inactive) | 15% (inactive) | – | COC(=O)c1nnc(C(=O)OC)c(-c2ccc3cc(OC)ccc3n2)n1
68% | 88% | 99% | 97% | COC1=CC(=O)c2nc(C#N)ccc2C1=O

SMILES | inhibition [1] | inhibition [2] | inhibition [3] | inhibition [4]
COC(=O)c1nc(-c2ccc3c(n2)C(=O)C(Br)=CC3=O)c2[nH]c3ccccc3c2c1C | -24% (inactive) | -15% (inactive) | -16% (inactive) | –

Source: PubChem BioAssay AID588560 (The Scripps Research Institute Molecular Screening Center, 2011)
